We go through 14 molecules from ChEMBL document CHEMBL1157505, “Design and in vitro characterization of highly sst2-selective somatostatin antagonists suitable for radiotargeting” (J Med Chem, 2008).

Test [1] concerns the target Somatostatin receptor type 3 (Homo sapiens, UniProt P32745). The test is described as follows: Displacement of [125I][LTT]SRIF28 from human cloned sst3 receptor by autoradiography. On the technique in general: Displacement assays read how much labelled ligand stays bound in the presence of the test substance.
Test [2] deals with Somatostatin receptor type 5 (Homo sapiens, UniProt P35346). Briefly: Displacement of [125I][LTT]SRIF28 from human cloned sst5 receptor by autoradiography.
Sequence of Somatostatin receptor type 5 (P35346 whole entry): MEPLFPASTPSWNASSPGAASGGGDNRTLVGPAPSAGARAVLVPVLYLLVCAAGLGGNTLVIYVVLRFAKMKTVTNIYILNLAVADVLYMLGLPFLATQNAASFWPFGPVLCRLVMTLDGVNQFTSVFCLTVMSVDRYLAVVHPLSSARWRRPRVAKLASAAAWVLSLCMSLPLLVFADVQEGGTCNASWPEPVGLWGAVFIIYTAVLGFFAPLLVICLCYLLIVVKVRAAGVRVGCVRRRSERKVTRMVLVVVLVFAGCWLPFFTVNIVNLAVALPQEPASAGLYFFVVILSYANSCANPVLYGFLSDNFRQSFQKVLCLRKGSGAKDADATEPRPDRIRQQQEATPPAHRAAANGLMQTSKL
The target in test [3] is T1, Somatostatin receptor type 2 (Homo sapiens, UniProt P30874). Briefly: Displacement of [125I][LTT]SRIF28 from human cloned sst2 receptor by autoradiography.
T1 sequence (P30874 whole entry): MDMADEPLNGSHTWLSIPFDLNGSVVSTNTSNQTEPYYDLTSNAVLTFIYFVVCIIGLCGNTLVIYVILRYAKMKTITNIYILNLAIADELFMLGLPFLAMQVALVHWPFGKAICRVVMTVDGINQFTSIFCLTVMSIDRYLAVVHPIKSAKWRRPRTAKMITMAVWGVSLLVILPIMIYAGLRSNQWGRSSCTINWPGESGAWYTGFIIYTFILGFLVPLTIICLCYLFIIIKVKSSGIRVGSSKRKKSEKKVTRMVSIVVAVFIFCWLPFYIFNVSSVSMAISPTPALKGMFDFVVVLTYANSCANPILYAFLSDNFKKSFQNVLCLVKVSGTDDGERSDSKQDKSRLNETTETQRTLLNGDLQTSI
Test [4] addresses Somatostatin receptor type 4 (Homo sapiens, UniProt P31391). The test is described as follows: Displacement of [125I][LTT]SRIF28 from human cloned sst4 receptor by autoradiography.
The target of test [5] is Somatostatin receptor type 1 (Homo sapiens, UniProt P30872). The test is described as follows: Displacement of [125I][LTT]SRIF28 from human cloned sst1 receptor by autoradiography.
Sequence of Somatostatin receptor type 1 (P30872 whole entry): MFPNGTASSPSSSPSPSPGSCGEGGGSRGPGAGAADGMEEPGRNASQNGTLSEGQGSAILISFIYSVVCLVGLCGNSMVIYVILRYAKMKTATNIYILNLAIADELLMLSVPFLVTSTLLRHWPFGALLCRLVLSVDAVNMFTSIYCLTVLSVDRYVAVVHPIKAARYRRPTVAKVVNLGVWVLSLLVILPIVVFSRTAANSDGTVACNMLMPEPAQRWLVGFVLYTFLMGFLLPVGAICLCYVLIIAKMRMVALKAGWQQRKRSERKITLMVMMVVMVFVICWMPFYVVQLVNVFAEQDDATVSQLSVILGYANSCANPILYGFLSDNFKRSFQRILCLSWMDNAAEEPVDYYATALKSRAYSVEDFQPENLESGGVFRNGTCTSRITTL
Test [6] addresses T1, Somatostatin receptor type 2. The test is described as follows: Antagonist activity at T7 epitope tagged human cloned sst2 expressed in HEK293 cells assessed as [Tyr3]octreotide-induced intracellular calcium release upto 10 uM. It counts as functional, cell-based. An outline of the steps: (§1)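 HEK-sst2 cells seeded on poly-D-lysine, cultured 1 day, loaded with Fluo-4NW dye (assay buffer HBSS/20 mM HEPES, 2.5 mM probenecid) 30 min 37 °C plus 30 min RT. Analogues alone up to 10 μM, or [Tyr3]-octreotide with 100-fold excess analogue; fluorescence (ex 485/em 520 nm) recorded 60 s at RT; percentage of ionomycin (25 μM) maximum over baseline; ≥3 experiments in triplicate.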

Test [7] shares this target. Briefly: Antagonist activity at T7 epitope tagged human cloned sst2 expressed in HEK293 cells assessed as intracellular calcium release upto 10 uM. It counts as functional, cell-based. Put shortly:
as §1

The target is the same in test [8]. Briefly: Antagonist activity at T7 epitope tagged human cloned sst2 receptor expressed in HEK293 cells assessed as inhibition of [Tyr3]octreotide-induced receptor internalization upto 10 uM. Format: functional, cell-based. Put shortly:
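Surface T7-tagged sst2 on HEK-sst2 cells labelled with anti-T7 antibody 2 h RT in DMEM-LH, then cells exposed 30 min at 37 °C to analogue (alone up to 10 μM or with [Tyr3]-octreotide), fixed in 3% paraformaldehyde, probed with HRP anti-mouse IgG, ABTS read at OD405; surface receptor as % of untreated; mean ± SEM, three experiments in duplicate.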

Calls of active or inactive are those of the source. The calls are words filed in the database; no cut-off is given here.

Sequence of Somatostatin receptor type 3 (P32745 whole entry): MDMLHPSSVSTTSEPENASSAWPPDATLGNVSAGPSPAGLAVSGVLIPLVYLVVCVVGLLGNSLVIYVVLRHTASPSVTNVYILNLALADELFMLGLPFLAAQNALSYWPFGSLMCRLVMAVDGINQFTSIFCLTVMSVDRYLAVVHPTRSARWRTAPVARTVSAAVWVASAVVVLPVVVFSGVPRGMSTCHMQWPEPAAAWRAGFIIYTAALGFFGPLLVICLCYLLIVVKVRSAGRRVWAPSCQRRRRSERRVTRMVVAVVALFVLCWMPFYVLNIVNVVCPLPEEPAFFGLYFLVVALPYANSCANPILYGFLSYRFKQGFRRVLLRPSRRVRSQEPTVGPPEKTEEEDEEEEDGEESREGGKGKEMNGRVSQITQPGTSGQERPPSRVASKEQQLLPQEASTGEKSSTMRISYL
Sequence of Somatostatin receptor type 4 (P31391 whole entry): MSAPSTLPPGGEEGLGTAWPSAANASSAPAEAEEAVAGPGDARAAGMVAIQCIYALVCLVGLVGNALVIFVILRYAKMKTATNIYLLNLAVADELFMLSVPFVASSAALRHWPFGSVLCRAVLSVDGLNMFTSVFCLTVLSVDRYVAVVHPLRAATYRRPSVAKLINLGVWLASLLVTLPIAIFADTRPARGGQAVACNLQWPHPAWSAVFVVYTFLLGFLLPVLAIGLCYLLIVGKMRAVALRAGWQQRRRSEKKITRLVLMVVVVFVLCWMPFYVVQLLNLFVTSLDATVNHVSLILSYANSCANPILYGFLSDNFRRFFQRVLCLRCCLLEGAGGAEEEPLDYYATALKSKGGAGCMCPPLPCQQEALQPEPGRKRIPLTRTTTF

As for `C[C@@H](O)[C@@H]1NC(=O)[C@H](CCCCN)NC(=O)[C@@H](Cc2c[nH]c3ccccc23)NC(=O)[C@H](Cc2ccc(NC(N)=O)cc2)NC(=O)[C@H](NC(=O)[C@@H](N)Cc2ccc(Cl)cc2)CSSC[C@@H](C(=O)N[C@@H](Cc2ccc(NC(=O)[C@@H]3CC(=O)NC(=O)N3)cc2)C(N)=O)NC1=O`, the IC50 in test [1] was 162 nM; in test [2], 320 nM; in test [3], 27 nM; in test [4], over 1000 nM; in test [5], over 1000 nM.

Consider `C[C@@H](O)[C@@H]1NC(=O)[C@H](CCCCN)NC(=O)[C@@H](Cc2ccc(NC(N)=O)cc2)NC(=O)[C@H](Cc2ccc(NC(=O)[C@@H]3CC(=O)NC(=O)N3)cc2)NC(=O)[C@H](NC(=O)[C@@H](N)Cc2ccc(Cl)cc2)CSSC[C@@H](C(=O)N[C@@H](Cc2ccc3ccccc3c2)C(N)=O)NC1=O`, for which the IC50 in test [1] is 83 nM; in test [2] it was over 1000 nM; in test [3] it was 2.4 nM; in test [4] it was over 1000 nM; in test [5] it was over 1000 nM.

`C[C@@H](O)[C@@H]1NC(=O)[C@H](CCCCN)NC(=O)[C@@H](Cc2c[nH]c3ccccc23)NC(=O)[C@H](Cc2ccc(O)cc2)NC(=O)[C@H](NC(=O)[C@@H](Cc2ccc([N+](=O)[O-])cc2)NC(=O)CN2CCN(CC(=O)O)CCN(CC(=O)O)CCN(CC(=O)O)CC2)CSSC[C@@H](C(=O)N[C@H](Cc2ccc(O)cc2)C(N)=O)NC1=O`: the result in test [6] and in test [8] was Active. Further, the result in test [7] was inactive.

In the case of `C[C@@H](O)[C@@H]1NC(=O)[C@H](CCCCN)NC(=O)[C@@H](Cc2c[nH]c3ccccc23)NC(=O)[C@H](Cc2ccc(NC(N)=O)cc2)NC(=O)[C@H](NC(=O)[C@H](N)Cc2ccc(Cl)cc2)CSSC[C@@H](C(N)=O)NC1=O`, the outcome in test [6] and in test [8] was Active. In test [7], the outcome was inactive.

With `C[C@@H](O)[C@@H]1NC(=O)[C@H](CCCCN)NC(=O)[C@@H](Cc2c[nH]c3ccccc23)NC(=O)[C@H](Cc2ccc(O)c(I)c2)NC(=O)[C@H](NC(=O)[C@H](Cc2ccc([N+](=O)[O-])cc2)NC(=O)CN2CCN(CC(=O)O)CCN(CC(=O)O)CCN(CC(=O)O)CC2)CSSC[C@@H](C(=O)N[C@H](Cc2ccc(O)cc2)C(N)=O)NC1=O`, the IC50 in test [1] was over 1000 nM; in test [2] it was over 1000 nM; in test [3], 1.2 nM; in test [4], 455 nM; in test [5], over 1000 nM.

With `C[C@@H](O)[C@@H]1NC(=O)[C@H](CCCCN)NC(=O)[C@@H](Cc2ccc(NC(N)=O)cc2)NC(=O)[C@H](Cc2ccc(O)cc2)NC(=O)[C@H](NC(=O)[C@@H](Cc2ccc([N+](=O)[O-])cc2)NC(=O)CN2CCN(CC(=O)O)CCN(CC(=O)O)CCN(CC(=O)O)CC2)CSSC[C@@H](C(=O)N[C@@H](Cc2ccc3ccccc3c2)C(N)=O)NC1=O`, the result in test [6] and in test [8] was Active. The result in test [7] was inactive.

Turning to `C[C@@H](O)[C@@H]1NC(=O)[C@H](CCCCN)NC(=O)[C@@H](Cc2c[nH]c3ccccc23)NC(=O)[C@H](Cc2ccc(NC(N)=O)cc2)NC(=O)[C@H](NC(=O)[C@@H](Cc2ccc(Cl)cc2)NC(=O)CCNC(=O)CN2CCN(CC(=O)O)CCN(CC(=O)O)CCN(CC(=O)O)CC2)CSSC[C@@H](C(=O)N[C@@H](Cc2ccc3ccccc3c2)C(N)=O)NC1=O`, the outcome in test [6] and in test [8] was Active. In addition, in test [7], the outcome was inactive.

Turning to `C[C@@H](O)[C@@H]1NC(=O)[C@H](CCCCN)NC(=O)[C@@H](Cc2ccc(NC(N)=O)cc2)NC(=O)[C@H](Cc2ccc(NC(=O)[C@@H]3CC(=O)NC(=O)N3)cc2)NC(=O)[C@H](NC(=O)[C@@H](N)Cc2ccc([N+](=O)[O-])cc2)CSSC[C@@H](C(=O)N[C@@H](Cc2ccc3ccccc3c2)C(N)=O)NC1=O`, the IC50 in test [1] is 451 nM; in test [2], over 1000 nM; in test [3], 2.7 nM; in test [4] it was over 1000 nM; in test [5], over 1000 nM.

For the molecule `C[C@@H](O)[C@@H]1NC(=O)[C@H](CCCCN)NC(=O)[C@@H](Cc2c[nH]c3ccc(F)cc23)NC(=O)[C@H](Cc2ccc(NC(N)=O)cc2)NC(=O)[C@H](NC(=O)[C@H](N)Cc2ccc(Cl)cc2)CSSC[C@@H](C(=O)N[C@@H](Cc2ccc3ccccc3c2)C(N)=O)NC1=O`, the outcome in test [6] and in test [8] was Active. In test [7], the result was inactive.

In the case of `C[C@@H](O)[C@@H]1NC(=O)[C@H](CCCCN)NC(=O)[C@@H](Cc2c[nH]c3ccccc23)NC(=O)[C@H](Cc2ccc(NC(N)=O)cc2)NC(=O)[C@H](NC(=O)[C@H](Cc2ccc(Cl)cc2)NC(=O)CCOCCOCCOCCNC(=O)CN2CCN(CC(=O)O)CCN(CC(=O)O)CCN(CC(=O)O)CC2)CSSC[C@@H](C(=O)N[C@@H](Cc2ccc3ccccc3c2)C(N)=O)NC1=O`, the IC50 was 88 nM in test [1]; 895 nM in test [2]; 40 nM in test [3]; 728 nM in test [4]; over 1000 nM in test [5].

For the molecule `C[C@@H](O)[C@@H]1NC(=O)[C@H](CCCCN)NC(=O)[C@@H](Cc2ccc(NC(N)=O)cc2)NC(=O)[C@H](Cc2ccc(NC(=O)[C@@H]3CC(=O)NC(=O)N3)cc2)NC(=O)[C@H](NC(=O)[C@@H](Cc2ccc(Cl)cc2)NC(=O)CN2CCN(CC(=O)O)CCN(CC(=O)O)CCN(CC(=O)O)CC2)CSSC[C@@H](C(=O)N[C@@H](Cc2ccc3ccccc3c2)C(N)=O)NC1=O`, the outcome in test [6] and in test [8] was Active. The outcome in test [7] was inactive.

For the molecule `C[C@@H](O)[C@@H]1NC(=O)[C@H](CCCCN)NC(=O)[C@@H](Cc2ccc(NC(N)=O)cc2)NC(=O)[C@H](Cc2ccc(NC(=O)[C@@H]3CC(=O)NC(=O)N3)cc2)NC(=O)[C@H](NC(=O)[C@H](N)Cc2ccc(Cl)cc2)CSSC[C@@H](C(=O)N[C@@H](Cc2ccc3ccccc3c2)C(N)=O)NC1=O`, the outcome in test [6] and in test [8] was Active. In addition, in test [7], the result was inactive.

Regarding `C[C@@H](O)[C@@H]1NC(=O)[C@H](CCCCN)NC(=O)[C@@H](Cc2ccc(NC(N)=O)cc2)NC(=O)[C@H](Cc2ccc(NC(=O)[C@@H]3CC(=O)NC(=O)N3)cc2)NC(=O)[C@H](NC(=O)[C@H](Cc2ccc(Cl)cc2)NC(=O)CN2CCN(CC(=O)O)CCN(CC(=O)O)CCN(CC(=O)O)CC2)CSSC[C@@H](C(=O)N[C@H](Cc2ccc(O)cc2)C(N)=O)NC1=O`, the IC50 in test [1], in test [2], in test [4] and in test [5] was over 1000 nM in each case.

With `C[C@@H](O)[C@@H]1NC(=O)[C@H](CCCCN)NC(=O)[C@@H](Cc2c[nH]c3ccccc23)NC(=O)[C@H](Cc2ccc(O)cc2)NC(=O)[C@H](NC(=O)[C@H](N)Cc2ccc(Cl)cc2)CSSC[C@@H](C(=O)N[C@@H](Cc2ccc3ccccc3c2)C(N)=O)NC1=O`, the outcome in test [6] and in test [8] was Active. For the same molecule, the outcome in test [7] was inactive.

What is called IC50 is the concentration that inhibits the measured activity by half. A high value points to a need for much substance.
